Experimental data collected from several papers.
PRCP: Lysosomal Pro-X carboxypeptidase (PRCP, Homo sapiens, UniProt P42785)
4,4'-diapophytoene synthase: 4,4'-diapophytoene synthase (Staphylococcus aureus, UniProt A9JQL9)
CHRM1: Muscarinic acetylcholine receptor M1 (CHRM1, Homo sapiens, UniProt P11229)
CYP3A4: Cytochrome P450 3A4 (CYP3A4, Homo sapiens, UniProt P08684)

SMILES | target | assay | test system | setting | endpoint | result
CCCCN1CCC(COC(=O)c2cc(Cl)c(N)c3c2OCCO3)CC1 | 5-hydroxytryptamine receptor 4 (HTR4, Homo sapiens, UniProt Q13639) | ligand displacement, radioligand | – | – | Ki | 0.0001 µM
CC(C)[C@H](N)C(=O)N1CCC[C@H]1B(O)O | PRCP | enzyme activity, inhibitor | – | – | IC50 | 50.3 µM
N[C@@H](C[C@]1(C(=O)O)C[C@H]2OC[C@@H](O)[C@@H](O)[C@H]2O1)C(=O)O | Glutamate receptor ionotropic, kainate 3 (Rattus norvegicus, UniProt P42264, T520A) | ligand displacement, radioligand | – | – | Ki | 1.4 µM
CC(C)=CCC/C(C)=C/CC/C(C)=C/CSc1ccccc1C(=O)O | 4,4'-diapophytoene synthase | enzyme activity, inhibitor | – | – | Ki | 0.11 µM
c1cc(N2CCNCC2)c2cc[nH]c2c1 | CHRM1 | ligand displacement, radioligand | – | cell membranes | Ki | > 31.6 µM
N#C[C@H](C[C@@H]1CCCNC1=O)NC(=O)[C@H](CC1CC1)NC(=O)c1cc2cccc(Cl)c2[nH]1 | CYP3A4 | enzyme activity, inhibitor | human, liver microsomes | midazolam probe | IC50 | 69.4 µM
CC[C@H](C)[C@H](NC(=O)[C@H](CCCNC(=N)N)NC(=O)[C@H](CCCCN)NC(=O)[C@@H]1CCCN1C(=O)[C@@H](N)CC(C)C)C(=O)N[C@@H](C)C(=O)O | N-terminal Xaa-Pro-Lys N-methyltransferase 1 (Homo sapiens, UniProt Q9BV86) | binding, ITC | – | pH 7.5 | Kd | 48 µM
O=P(O)(O)C(CCCc1cccc(Oc2ccccc2)c1)S(=O)(=O)O (centres unmarked) | 4,4'-diapophytoene synthase | enzyme activity, inhibitor | – | – | Ki | 0.02 µM
CC(C)C[C@H]1C(=O)N2CCC[C@H]2[C@]2(O)O[C@](NC(=O)[C@@H]3C=C4c5cccc6[nH]cc(c56)C[C@H]4N(C)C3)(C(C)C)C(=O)N12 | Solute carrier organic anion transporter family member 1B1 (SLCO1B1, Homo sapiens, UniProt Q9Y6L6) | transporter uptake, inhibitor, fluorescence | CHO | 30 min, pH 7.4 | IC50 | 0.8 µM
COc1cc(C(=O)N2CC[C@@H](O)[C@@H](N)C2)cc2nc(-c3cc4ccccc4n3CC3CC3)n(C)c12 | CHRM1 | calcium signal, agonist | – | – | EC50 | 5.01 µM
O=C(O)c1ccccc1-c1c2cc(Br)c(=O)cc-2oc2[c]([Hg+])c(O)c(Br)cc12 | Papain (Carica papaya, UniProt P00784) | binding, ITC | – | – | Kd | ~39000 µM
CC(C)C[C@H](NC(=O)[C@H](Cc1ccccc1)NC(=O)c1cnccn1)B(O)O | PRCP | enzyme activity, inhibitor | – | – | IC50 | 12.4 µM
COC(=O)C1=CCCN(C)C1 | Acetyl-CoA acetyltransferase, mitochondrial (Homo sapiens, UniProt P24752) | enzyme activity, inhibitor | – | – | IC50 | ~11.1 µM
N#CC(CCN1CCC(N)CC1)(c1ccccc1)c1ccccc1 | Potassium voltage-gated channel subfamily A member 3 (Kcna3, Mus musculus, UniProt P16390) | ion current, inhibitor, patch clamp | – | – | IC50 | > 100 µM
NCCCCCCNC(=O)c1ccc(NC(=O)c2ccc(CN(C(=O)c3ccc4c(c3)OCC(=O)N4)C3CC3)cc2)cc1 | Histone-lysine N-methyltransferase NSD2 (NSD2, Homo sapiens, UniProt O96028) | protein level, degrader | – | – | DC50 | 0.35 µM
N#Cc1c(N)nc(SCC(N)=O)c(C#N)c1-c1ccc(OCC2CC2)cc1 | Adenosine receptor A2b (ADORA2B, Homo sapiens, UniProt P29275) | ligand displacement in cells, radioligand | – | – | IC50 | 0.785 µM
CCc1cc(/C(C)=N/OCc2ccc(C3CCCCC3)c(C(F)(F)F)c2)ccc1CN1CC(C(=O)O)C1 | CYP3A4 | enzyme activity, inhibitor | human, liver microsomes | 20 min, midazolam probe | IC50 | > 1.1 µM
